pIC50: −log10 of the molar value. The source made the active and inactive calls. The rule behind the calls is not given here.
Key:
[1] = target: Glucagon receptor (Homo sapiens, UniProt P47871); assay: Binding affinity to human cloned GluR expressed in BHK cells; type: cell-based
How it was run: (§1)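 Competitive binding on purified plasma membranes from BHK cells expressing the cloned human receptor (glucagon, GIP or GLP-1 receptor). The glucagon receptor protocol follows earlier published work, and the GIP and GLP-1 assays were done the same way.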

[2] = Half life in Sprague-Dawley rat at 2 mg/kg, iv; type: ADME, organism-based; set-up: dose 2 mg/kg, route intravenous; conditions: in vivo
How it was run: (§2)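 Fasted male Sprague-Dawley rats (~200 g) were given 2 mg/kg iv or 4 mg/kg po. Vehicle: 5% ethanol, 20% propylene glycol, 10% hydroxypropyl-β-cyclodextrin in phosphate buffer pH 7.5-8.0. EDTA blood was taken by heart puncture under CO2 at 5-360 min (iv) or 15-360 min (po). Plasma was analysed by HTLC-MS/MS, with noncompartmental PK analysis.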

[3] = target: T1, Gastric inhibitory polypeptide receptor (Homo sapiens, UniProt P48546); assay: Binding affinity to human cloned GIPR expressed in BHK cells; type: cell-based; how it was run: as §1
T1 sequence (P48546 whole entry): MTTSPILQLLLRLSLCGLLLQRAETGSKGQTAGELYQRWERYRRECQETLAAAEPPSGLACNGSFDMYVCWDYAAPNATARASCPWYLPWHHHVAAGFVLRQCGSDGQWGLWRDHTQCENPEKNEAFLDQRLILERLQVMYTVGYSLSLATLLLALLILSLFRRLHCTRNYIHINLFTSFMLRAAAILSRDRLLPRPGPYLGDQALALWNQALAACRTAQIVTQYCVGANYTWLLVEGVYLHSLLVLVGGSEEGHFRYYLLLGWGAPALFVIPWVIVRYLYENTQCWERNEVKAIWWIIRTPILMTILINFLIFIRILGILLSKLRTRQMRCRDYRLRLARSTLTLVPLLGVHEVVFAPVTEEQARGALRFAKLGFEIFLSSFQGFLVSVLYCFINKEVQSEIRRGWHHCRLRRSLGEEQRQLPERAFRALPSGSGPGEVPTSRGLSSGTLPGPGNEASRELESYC

[4] = Oral bioavailability in Sprague-Dawley rat at 4 mg/kg; type: ADME, organism-based; conditions: in vivo; how it was run: as §2
[5] = target: Glucagon receptor (Rattus norvegicus, UniProt P30082); assay: Binding affinity to GlucR in rat liver membrane; type: cell membranes
How it was run: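 Competitive binding on isolated rat liver membrane preparations, run by the same protocol as the human glucagon receptor binding assay.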

[6] = target: T2, Gastric inhibitory polypeptide receptor (Rattus norvegicus, UniProt P43219); assay: Binding affinity to GIPR in rat liver membrane; type: cell membranes
T2 sequence (P43219 whole entry): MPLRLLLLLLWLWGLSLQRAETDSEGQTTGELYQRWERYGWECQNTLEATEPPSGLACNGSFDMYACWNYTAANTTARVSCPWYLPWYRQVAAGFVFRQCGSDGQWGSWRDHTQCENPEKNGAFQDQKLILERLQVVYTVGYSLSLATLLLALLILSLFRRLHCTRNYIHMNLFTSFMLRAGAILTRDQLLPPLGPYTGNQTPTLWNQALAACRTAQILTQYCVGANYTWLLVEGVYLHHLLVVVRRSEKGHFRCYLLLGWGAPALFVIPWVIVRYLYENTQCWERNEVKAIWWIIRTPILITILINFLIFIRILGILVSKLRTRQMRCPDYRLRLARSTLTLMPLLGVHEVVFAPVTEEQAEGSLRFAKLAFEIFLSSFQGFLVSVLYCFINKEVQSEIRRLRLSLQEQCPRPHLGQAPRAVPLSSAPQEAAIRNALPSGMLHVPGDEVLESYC

[7] = system: Pancreas; assay: Inhibition of GIP-stimulated insulin secretion in rat pancreas; type: functional, tissue-based
How it was run: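 Isolated perfused rat pancreas: 80 mg/dL glucose at 1-4 min, then 160 mg/dL glucose with compound at 5-50 min, and 500 pM GIP infused at 15-34 min. Portal outflow was collected each minute and insulin measured by radioimmunoassay; n = 4 per group.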

[8] = target: Glucagon-like peptide 1 receptor (Homo sapiens, UniProt P43220); assay: Binding affinity to human cloned GLP1R expressed in BHK cells; type: cell-based; how it was run: as §1
[9] = system: Hepatocyte; assay: Increase in lactate production in rat hepatocytes; type: functional, cell-based
[10] = system: Hepatocyte; assay: Inhibition of adrenaline-stimulated glycogenolysis in rat hepatocytes up to 25 uM; type: functional, cell-based
How it was run: (§3)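 Glycogen-loaded cultured primary rat hepatocytes, either unstimulated (basal) or adrenaline-stimulated, in medium with 0.1% HSA. Compounds were tested at concentrations up to 25 µM, and glycogenolysis was read as glucose release.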

[11] = system: Hepatocyte; assay: Inhibition of glucagon-stimulated glycogenolysis in rat hepatocytes; type: functional, cell-based
How it was run: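 Isolated, cultured primary rat hepatocytes were loaded with glycogen and stimulated with 0.5 nM glucagon plus increasing compound concentrations in medium containing 0.1% HSA. Glucose released into the medium was measured after 60 min, and IC50 was derived.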

[12] = system: Hepatocyte; assay: Inhibition of basal glycogenolysis in rat hepatocytes up to 25 uM; type: functional, cell-based; how it was run: as §3
[13] = system: BHK; assay: Selectivity ratio of IC50 for human cloned GluR to IC50 for human cloned GLP1R expressed in BHK cells; type: cell-based
[14] = system: Mus musculus; assay: Reduction of hyperglycemia in leptin-deficient obese type-2 diabetes ob/ob mouse model at 100 mg/kg, po after 6 hrs; type: functional, organism-based; set-up: dose 100 mg/kg
How it was run: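 Male ob/ob mice (11-13 weeks), selected for highest blood glucose and randomized to matched groups. Dosed 0 or 100 mg/kg by oral gavage in the morning, with food withheld for 6 h. Blood glucose was measured ~1/2 h predose and at 2, 4, 6 and 24 h, expressed as change from baseline.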

[15] = system: Rattus norvegicus; assay: Inhibition of glucagon-stimulated increase in blood glucose levels in iv dosed Sprague-Dawley rat administered 5 mins before glucagon challenge; type: functional
How it was run: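 Nonfasted male Sprague-Dawley rats (200 g) were anaesthetized with sc fentanyl/fluanisone plus midazolam. Compound was given via jugular catheter at 0, 3 or 10 mg/kg, followed 5 min later by iv glucagon 3 µg/kg. Tail-tip blood glucose was sampled at 25 and 5 min before compound and 10 min after glucagon. Response = 10-min value minus mean basal.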

Sequence of Glucagon-like peptide 1 receptor (P43220 whole entry): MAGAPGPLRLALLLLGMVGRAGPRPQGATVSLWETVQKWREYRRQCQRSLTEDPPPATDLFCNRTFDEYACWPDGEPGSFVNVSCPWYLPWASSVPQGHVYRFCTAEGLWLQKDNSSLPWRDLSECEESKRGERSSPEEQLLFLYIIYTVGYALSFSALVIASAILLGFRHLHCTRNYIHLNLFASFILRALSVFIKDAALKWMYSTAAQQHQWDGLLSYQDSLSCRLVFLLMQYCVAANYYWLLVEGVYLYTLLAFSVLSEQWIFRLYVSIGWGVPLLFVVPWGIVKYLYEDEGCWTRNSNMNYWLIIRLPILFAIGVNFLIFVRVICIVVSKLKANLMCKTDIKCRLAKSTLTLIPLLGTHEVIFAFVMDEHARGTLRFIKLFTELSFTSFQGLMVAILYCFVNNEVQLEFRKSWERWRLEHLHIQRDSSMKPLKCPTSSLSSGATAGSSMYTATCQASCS
Sequence of Glucagon receptor (Rattus norvegicus, UniProt P30082) (P30082 whole entry): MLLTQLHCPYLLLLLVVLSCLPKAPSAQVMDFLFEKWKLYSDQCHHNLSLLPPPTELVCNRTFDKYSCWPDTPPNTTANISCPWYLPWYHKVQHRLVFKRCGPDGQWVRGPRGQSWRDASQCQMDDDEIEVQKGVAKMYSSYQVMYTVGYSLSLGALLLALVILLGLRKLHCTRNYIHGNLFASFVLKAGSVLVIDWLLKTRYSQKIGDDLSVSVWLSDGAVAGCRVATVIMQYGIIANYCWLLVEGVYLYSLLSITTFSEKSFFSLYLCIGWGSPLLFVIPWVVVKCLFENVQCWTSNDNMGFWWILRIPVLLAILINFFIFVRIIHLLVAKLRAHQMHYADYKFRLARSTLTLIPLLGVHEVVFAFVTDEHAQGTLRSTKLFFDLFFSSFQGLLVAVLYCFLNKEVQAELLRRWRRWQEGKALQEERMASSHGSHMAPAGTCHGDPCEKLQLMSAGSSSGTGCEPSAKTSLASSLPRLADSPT
Sequence of Glucagon receptor (Homo sapiens, UniProt P47871) (P47871 whole entry): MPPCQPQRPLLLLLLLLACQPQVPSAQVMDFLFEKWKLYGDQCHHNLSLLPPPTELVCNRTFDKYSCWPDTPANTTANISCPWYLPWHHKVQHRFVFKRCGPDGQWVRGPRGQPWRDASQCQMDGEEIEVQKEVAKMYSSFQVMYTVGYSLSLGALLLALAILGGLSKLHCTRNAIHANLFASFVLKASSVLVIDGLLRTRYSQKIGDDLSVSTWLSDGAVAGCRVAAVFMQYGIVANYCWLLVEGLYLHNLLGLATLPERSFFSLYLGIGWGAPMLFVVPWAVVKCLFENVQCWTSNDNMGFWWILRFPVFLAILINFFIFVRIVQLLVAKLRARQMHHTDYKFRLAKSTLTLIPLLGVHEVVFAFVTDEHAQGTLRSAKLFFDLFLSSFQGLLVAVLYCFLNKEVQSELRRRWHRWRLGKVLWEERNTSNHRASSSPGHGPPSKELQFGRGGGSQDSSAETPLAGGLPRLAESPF

SMILES | pIC50 [1] | pIC50 [3] | pIC50 [8] | also measured
COc1cc(NC(=O)N(Cc2ccc(C(=O)NC[C@@H](O)C(=O)O)cc2)c2ccc(C3=CCCCC3)cc2)cc(C(F)(F)F)c1 | 7.85 | 6.55 | – | half-life [2]: 53 min; bioavailability [4]: 7%
CC(C)(C)C1CCC(N(Cc2ccc(C(=O)NCCC(=O)O)cc2)C(=O)Nc2ccc(OC(F)(F)F)cc2)CC1 (stereo not given) | 7.63 | 7.55 | 5.60 | pIC50 [5]: 7.64; pIC50 [6]: 7.38; Activity [7]: Active
CC(C)(C)[C@H]1CC[C@H](N(Cc2ccc(C(=O)NC[C@@H](O)C(=O)O)cc2)C(=O)Nc2cc(C(F)(F)F)cc(C(F)(F)F)c2)CC1 | 8.10 | 7.06 | 5.11 | half-life [2]: 41 min; bioavailability [4]: 11%
N#Cc1ccc(NC(=O)N(Cc2ccc(C(=O)NC[C@@H](O)C(=O)O)cc2)c2ccc(C3CCCCC3)cc2)cc1C(F)(F)F | 8.05 | 6.70 | – | –
O=C(NC[C@@H](O)C(=O)O)c1ccc(CN(C(=O)Nc2cc(Cl)cc(Cl)c2)c2ccc(C3CCCCC3)cc2)cc1 | 8.40 | 7.03 | – | –
O=C(O)CCNC(=O)c1ccc(CN(C(=O)Nc2cc(Cl)cc(Cl)c2)c2ccc(C3=CCCCC3)cc2)cc1 | 7.92 | 7.19 | 5.30 | Activity [9]: Active; Activity [10]: inactive; pIC50 [5]: 7.44; pIC50 [11]: 6.09; Activity [12]: inactive; pIC50 [6]: 6.67; Activity [7]: Active; Ratio IC50 [13]: 400
Cc1cc(C)cc(NC(=O)N(Cc2ccc(C(=O)NC[C@@H](O)C(=O)O)cc2)[C@H]2CC[C@H](C(C)(C)C)CC2)c1 | 7.57 | 6.66 | – | –
O=C(NC[C@@H](O)C(=O)O)c1ccc(CN(C(=O)Nc2ccccc2)c2ccc(C3=CCCCC3)cc2)cc1 | 6.78 | 5.86 | – | –
O=C(NC[C@@H](O)C(=O)O)c1ccc(CN(C(=O)Nc2cc(Cl)cc(Cl)c2)c2ccc(C3=CCCCC3)cc2)cc1 | 8.41 | 6.44 | 4.77 | Activity [9]: Active; Activity [10]: inactive; pIC50 [5]: 7.37; half-life [2]: 53 min; Activity [14]: Active; Activity [15]: Dose-dependent effect; minimal effective dose ([15]; read-out: MED): 3 mg/kg; pIC50 [11]: 6.70; Activity [12]: inactive; pIC50 [6]: 6.30; bioavailability [4]: 32%; Ratio IC50 [13]: 4300
O=C(NC[C@@H](O)C(=O)O)c1ccc(CN(C(=O)Nc2cc(Br)cc(C(F)(F)F)c2)c2ccc(C3=CCCCC3)cc2)cc1 | 8.15 | 6.42 | – | half-life [2]: 46 min; bioavailability [4]: 14%
CC(C)(C)c1cccc(NC(=O)N(Cc2ccc(C(=O)NC[C@@H](O)C(=O)O)cc2)c2ccc(C3CCCCC3)cc2)c1 | 7.74 | 7.13 | – | –
CC(C)(C)c1ccc(N(Cc2ccc(C(=O)NCCC(=O)O)cc2)C(=O)Nc2ccc(OC(F)(F)F)cc2)cc1 | 7.44 | 7.42 | 4.97 | –
CSc1cccc(NC(=O)N(Cc2ccc(C(=O)NC[C@@H](O)C(=O)O)cc2)c2ccc(C3CCCCC3)cc2)c1 | 8.05 | 6.39 | – | half-life [2]: 43 min; bioavailability [4]: 8%

The next lines start with results.

pIC50 [1] | pIC50 [3] | pIC50 [8] | SMILES | also measured
8.00 | 7.01 | – | Cc1cc(NC(=O)N(Cc2ccc(C(=O)NC[C@@H](O)C(=O)O)cc2)[C@H]2CC[C@H](C(C)(C)C)CC2)cc(C(F)(F)F)c1 | –
8.22 | 7.08 | – | O=C(NC[C@@H](O)C(=O)O)c1ccc(CN(C(=O)Nc2ccc3c(c2)C(F)(F)OC(F)(F)O3)c2ccc(C3=CCCCC3)cc2)cc1 | –
7.09 | 6.43 | 5.31 | CC(C)(C)[C@H]1CC[C@H](N(Cc2ccc(C(=O)NC[C@H](O)C(=O)O)cc2)C(=O)Nc2cc(C(F)(F)F)cc(C(F)(F)F)c2)CC1 | –
7.85 | 6.39 | – | O=C(NC[C@@H](O)C(=O)O)c1ccc(CN(C(=O)Nc2cccc(Cl)c2)c2ccc(C3=CCCCC3)cc2)cc1 | –
7.80 | 7.03 | – | CC(C)(C)[C@H]1CC[C@H](N(Cc2ccc(C(=O)NCCC(=O)O)cc2)C(=O)Nc2cc(C(F)(F)F)cc(C(F)(F)F)c2)CC1 | –
8.22 | 7.92 | – | O=C(NC[C@@H](O)C(=O)O)c1ccc(CN(C(=O)Nc2ccc(SC(F)(F)F)cc2)c2ccc(C3CCCCC3)cc2)cc1 | –
8.30 | 6.30 | – | CS(=O)(=O)c1cc(NC(=O)N(Cc2ccc(C(=O)NC[C@@H](O)C(=O)O)cc2)c2ccc(C3=CCCCC3)cc2)ccc1OC(F)(F)F | half-life [2]: 55 min; bioavailability [4]: 10%
7.85 | 6.15 | – | O=C(NCC(O)C(=O)O)c1ccc(CN(C(=O)Nc2cc(Cl)cc(Cl)c2)c2ccc(C3=CCCCC3)cc2)cc1 (racemic) | –
8.10 | 6.67 | – | O=C(NC[C@@H](O)C(=O)O)c1ccc(CN(C(=O)Nc2cccc(Br)c2)c2ccc(C3CCCCC3)cc2)cc1 | half-life [2]: 72 min; bioavailability [4]: 21%
8.05 | 6.84 | – | COc1cc(NC(=O)N(Cc2ccc(C(=O)NC[C@@H](O)C(=O)O)cc2)c2ccc(C3CCCCC3)cc2)cc(C(F)(F)F)c1 | –
7.26 | 6.50 | – | CC(C)(C)c1ccc(N(Cc2ccc(C(=O)NCC(O)C(=O)O)cc2)C(=O)Nc2ccc(OC(F)(F)F)cc2)cc1 (racemic) | –
6.16 | 5.52 | 4.66 | CO[C@H](CNC(=O)c1ccc(CN(C(=O)Nc2cc(Cl)cc(Cl)c2)c2ccc(C3=CCCCC3)cc2)cc1)C(=O)O | –
7.29 | 6.35 | 5.03 | O=C(NC[C@H](O)C(=O)O)c1ccc(CN(C(=O)Nc2cc(Cl)cc(Cl)c2)c2ccc(C3=CCCCC3)cc2)cc1 | –
